Bioassay records as filed in PubChem BioAssay.
This is one part of a sample in which hits are shown more often than they occur.
DTT redox prof – compounds producing H2O2 with reducing agent – biochemical, NIH compound library profiling, artefact control for MLSCN library redox annotation, primary screen; DTT-dependent redox cycling H2O2, phenol red/HRP absorbance; 100% = 100 µM peroxide control, 0% = buffer; activation, % at 10 µM; 0.03% of 200,000 active;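 active means activation of at least 50% relative to the plate's high and low controls in the primary single-dose screen; inactive means activation below 50%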;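 further: compound incubated with DTT at 0.8 mM final as the reducing agent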
L major viab – Leishmania major promastigote growth inhibition; 9% of 200,000 active; AID 1063; Leishmania major promastigotes, resazurin fluorescence viability; inhibition, % at 10 µM; in the data active means inhibition above about 50%;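 further: promastigotes grown with compound for 44 hours at 28 °C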
MPTP block – inhibitors of mitochondrial permeability transition pore; isolated mouse mitochondria, Ca2+ swelling absorbance, 30 min; inhibition, % at 10 µM; 1.4% of 360,000 active;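 active means inhibition of 50% or more, scaled per plate between neutral and stimulator controls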
Lipid droplet – modulators of hepatic lipid droplet formation; AML12 mouse hepatocytes, oleate lipid droplets, BODIPY imaging; inhibition, % at 6.5 µM; 0.4% of 240,000 active; AID 1656;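 active means lipid droplet intensity inhibited by at least 50%, with more than 500 cells counted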
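Material – AML12 mouse liver cells · Also added – oleate loading, 100 µM · Compound dosing – 6.5 µM single-point dosing · Times – overnight treatment with compound plus oleate · Measured by – fluorescence imaging, 20x objective, two fields per well · Read-out – percent inhibition of filter-corrected integrated lipid droplet intensity per well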
T cruzi inh – blocks replication of Trypanosoma cruzi; AID 1885; 1.4% of 300,000 active; inhibition, % (concentration not given with the values); T. cruzi beta-gal in NIH3T3, luminescence, 90 h;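 active means mean inhibition across valid replicates above about 55%, limit read from the data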;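 further: signal also drops with host cell toxicity which is not excluded here; higher percent means less beta-gal luminescence so fewer parasites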
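System: mouse NIH/3T3 fibroblasts infected with β-gal-expressing T. cruzi Tulahuen C4 / Input: NIH/3T3 cells, 5,000 per well / Buffer or medium: Low-serum DMEM with 2% FBS / Probe or stimulus: 5000 reporter trypomastigotes per well / Schedule: ≥90 h infection period, 3 h prior cell attachment / Measured by: GalScreen luminescence, 60 min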
Rh123 counter – mitochondrial membrane potential, counter-screen. shares compounds with MPTP block. isolated mitochondria, Rhodamine 123 fluorescence. inhibition, % at 10 µM. 78% of 5,000 active. AID 624504; in the data active means inhibition above about 22%
MPTP abs DR – dose response confirmation of mitochondrial permeability transition pore inhibitors | isolated mitochondria swelling, absorbance | 58% of 780 active | shares compounds with MPTP block | IC50, µM; in the data active means IC50 below about 20 µM
MPTP counter DR – counter-screen for mitochondrial permeability transition pore inhibitors, dose response. shares compounds with MPTP block. isolated mitochondria counterscreen, fluorescence read-out. IC50, µM. 49% of 780 active. AID 651564; in the data active means IC50 below about 80 µM
Of the large screens only hits and unclear results are named; the others gave an inactive call (follow-up assays come after a bar, where shown).

O=C(NCCNC(=O)c1cc(Cl)ccc1Cl)c1cnccn1	none (no result: DTT redox prof, L major viab)
CC(C)c1nc(SCc2c(F)cccc2Cl)c2c(=O)n(C)c(=O)n(C)c2n1	MPTP block 94 | Rh123 counter inactive | MPTP abs DR inactive | MPTP counter DR inactive
COc1ccccc1-[n+]1c(C)cc(/C=C2\Sc3ccccc3N2C)cc1C	MPTP block 104, T cruzi inh 56 (no result: DTT redox prof, L major viab) | Rh123 counter 102
O=C(c1ccc2c(=O)n(C3CCCC3)c(=S)[nH]c2c1)N1CCc2ccccc21	MPTP block 80 (no result: Lipid droplet) | Rh123 counter 69
CC1CCc2sc(C(=O)NCc3ccc(F)cc3)cc2C1 (stereo not drawn)	MPTP block 58 | Rh123 counter 62
Cc1ccc2nc(SC(C)C(=O)Nc3cccc([N+](=O)[O-])c3)[nH]c2c1 (stereo not drawn)	L major viab 56, MPTP block 59 | Rh123 counter 85
O=c1[nH]c2ccccc2[n+]([O-])c1-c1ccccc1	none
CC1(C(=O)OCC(=O)Nc2nc(-c3ccc(F)c(F)c3)cs2)CC1(Cl)Cl (stereo not drawn)	none (no result: DTT redox prof, L major viab)
COc1ccc(NS(=O)(=O)c2cc(C(=O)N3CCN(C(C)=O)CC3)ccc2Cl)cc1	none
C=CCc1cccc(CNc2cnc3ccccc3c2)c1O	MPTP block 89 (no result: DTT redox prof, L major viab) | Rh123 counter 84
COc1ccc(/C(C)=N/Nc2ncc(Cl)cc2Cl)c(O)c1	MPTP block 73 | Rh123 counter 73
O=C(Nc1ccc(Cl)cc1)NC1CCCCC1Cc1ccco1 (stereo not drawn)	MPTP block 105 (no result: Lipid droplet) | Rh123 counter 83
Cc1nc2ccccc2cc1OCc1ccccc1	MPTP block 92 (no result: Lipid droplet) | Rh123 counter 100
CCC(CO)NC(=O)c1ccccc1C(F)(F)F (stereo not drawn)	none (no result: DTT redox prof, L major viab)
CC(OCC(O)CNCC1COc2ccccc2O1)c1ccc(Cl)cc1 (stereo not drawn)	L major viab 90.7, MPTP block 85.8 | Rh123 counter inactive | MPTP abs DR 14.8 | MPTP counter DR 58
Cc1ccc(S(=O)(=O)NCCC(=O)Nc2nnc(C)s2)cc1	none
Cc1ccc2oc(-c3cccc(NC(=O)Cn4cnc5c(=O)n(C)c(=O)n(C)c54)c3)nc2c1	none (no result: MPTP block)
COc1ccc(N(CC(=O)Nc2ccc(F)c(Cl)c2)S(=O)(=O)c2c(C)noc2C)cc1	MPTP block 69 | Rh123 counter 78
CC(Nc1ncnc2ccccc12)c1ccccc1 (stereo not drawn)	MPTP block 95.9 (no result: DTT redox prof, L major viab) | Rh123 counter 83.0
O=c1cc(-c2ccccc2Cl)oc2c(NS(=O)(=O)c3cc(Cl)cc(Cl)c3O)ccc(O)c12	MPTP block 70 | Rh123 counter inactive
CC1=CC(=O)C=C(C)C1=NOS(=O)(=O)c1ccccc1	L major viab 100, MPTP block 103 | Rh123 counter 90
CC(NC(=O)Nc1ccc(Cl)c(Cl)c1)C(c1ccccc1)N1CCOCC1 (stereo not drawn)	MPTP block 89 | Rh123 counter 95
Cc1ccc2nc(SCC(=O)Nc3ccc(F)c([N+](=O)[O-])c3)[nH]c2c1	MPTP block 88 | Rh123 counter 76
CC(Cc1cccs1)NC(=O)Nc1ccc(Cl)c(Cl)c1 (stereo not drawn)	L major viab 61, MPTP block 96 | Rh123 counter 94
CN(/N=C/c1cc([N+](=O)[O-])ccc1O)c1ccccc1	MPTP block 57.0 | Rh123 counter 66.0
CCOC(=O)C1CCN(C(=O)Nc2cccc(Cl)c2)CC1	none
O=C(COC(=O)C12CC3CC(CC(O)(C3)C1)C2)Nc1ccc(Cl)c(S(=O)(=O)N2CCOCC2)c1	none (no result: DTT redox prof, L major viab, Lipid droplet, T cruzi inh)
Cc1nc2ccccc2n1Cc1ccccc1Br	MPTP block 73 (no result: DTT redox prof, L major viab) | Rh123 counter 81
COc1cccc(CNS(=O)(=O)c2ccc3c(c2)CC(C)N3C(=O)C2CC2)c1 (stereo not drawn)	none (no result: DTT redox prof, L major viab)
Cc1nn(Cc2ccc([N+](=O)[O-])cc2)c(=O)n1N(C)c1ncc(C(F)(F)F)cc1Cl	none
COc1ccc(NC(=O)CN2CCN(C3c4ccccc4-c4ccccc43)CC2)c(OC)c1	none (no result: Lipid droplet)
COc1ccc(-n2nnnc2CNC(=O)C(=O)c2c(C)[nH]c3ccccc23)cc1	none (no result: DTT redox prof, L major viab, Lipid droplet)
COC(=O)N/N=C/c1cc(N=Nc2ccccc2)ccc1O	none (no result: DTT redox prof, L major viab)
COCCCNC(=S)NC1CC2CCC(C1)N2Cc1ccccc1 (stereo not drawn)	none
Cc1onc(-c2ccccc2)c1C(=O)NNC(=S)NC(=O)c1ccc(Br)cc1	MPTP block 68 | Rh123 counter 29
CC1(C(=O)NS(=O)(=O)c2ccc3ccccc3c2)CCN1C(=O)CC1CCCCC1 (stereo not drawn)	none (no result: DTT redox prof, L major viab, Lipid droplet, T cruzi inh)
CC(=O)c1ccc(NC(=S)NC2CCCC(C)C2C)cc1 (stereo not drawn)	MPTP block 71 | Rh123 counter 75
Cc1ccc(N/C(N)=N/c2nc(C)cc(C)n2)cc1	none
Nc1cc2c(cc1N)-c1ccccc1C2	none (no result: DTT redox prof, L major viab, Lipid droplet, T cruzi inh)
c1ccc2c(CCNc3ncnc4nc[nH]c34)cccc2c1	MPTP block 64 | Rh123 counter 33
CC(C)Cc1nc2ccccc2[nH]1	none (no result: DTT redox prof, L major viab)
Oc1ccccc1CNc1cnc2ccccc2c1	MPTP block 71 | Rh123 counter 59
CCOC(=O)C1CCCN(C(=O)CN2C(=O)c3ccccc3C2=O)C1 (stereo not drawn)	none
CSc1c(CC(=O)Nc2ccc(F)cc2)n(Cc2ccccc2)c2ccccc12	MPTP block 81 | Rh123 counter 67
CCCCCCCCNC(CO)(CO)CO	none (no result: DTT redox prof, L major viab)
FC(F)(F)c1cccc(Nc2cc(-c3ccccc3)nc3ncnn23)c1	none (no result: DTT redox prof, L major viab)
OCCN1CCN(CCCN2c3ccccc3Sc3ccc(Cl)cc32)CC1	L major viab 96, MPTP block 53 | Rh123 counter inactive
CN(Cc1ccccc1)c1nc(-c2cccc([N+](=O)[O-])c2)nc2ccccc12	L major viab 92, MPTP block 67 | Rh123 counter inactive | MPTP abs DR 19 | MPTP counter DR inactive
CC(Oc1ccc(Cl)cc1Cl)C(=O)Nc1ccncc1 (stereo not drawn)	MPTP block 77 (no result: Lipid droplet) | Rh123 counter 74
Cc1cccc(CC(Cc2nc3ccccc3[nH]2)c2nc3ccccc3[nH]2)c1 (stereo not drawn)	L major viab 93, MPTP block 89 | Rh123 counter 110
CCc1cc2c3c(c1)C(C)CC(C)(C)N3C(=O)/C2=C1\SC(=O)NC1=O (stereo not drawn)	MPTP block 55 (no result: DTT redox prof, L major viab) | Rh123 counter 47
